Many of the other results were omitted from the sample, so hits are more common in it than they were.
Lmaj promast – inhibitors of Leishmania major promastigote growth | 9% of 200,000 active | inhibition, % at 10 µM | Leishmania major promastigotes, resazurin fluorescence viability;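 further: promastigotes grown with compound for 44 hours at 28 °C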
NALP3 yeast inh – blocks the NALP3 inflammasome reconstituted in yeast | inhibition, % at 10 µM | 0.39% of 330,000 active | AID 2825 | Yeast reconstituted NLRP3/ASC/caspase-1, beta-gal luminescence, 24 h;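 active means inhibition of 50% or more; inactive means inhibition below 50%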;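 further: plate controls were induced DMSO wells for no effect and uninduced yeast grown without galactose for full effect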
Calb FLC – C. albicans growth modulation with fluconazole; C. albicans CaCi-2 + fluconazole, Alamar Blue growth, 48 h; growth inhibition, % (concentration not given with the values); 0.57% of 300,000 active;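 active means growth inhibition above about 58% in most replicates, limit read from the data, passing the limit was not always enough; inconclusive means exactly half the replicates above a set limit; inactive means most replicates below a set limit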;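 further: all wells also contain fluconazole at 8 µg/ml as a sub-toxic cotreatment; 0% = median of DMSO wells and 100% = median of geldanamycin control wells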
PolyA inhibitor – inhibitors of polyadenylation in S. cerevisiae; activity score, % at 12 µM; S. cerevisiae SKY197-pL101 polyadenylation reporter, beta-gal luminescence; efflux-impaired pdr1/pdr3 knockout yeast; score 100 = 6 SD above DMSO; 0.02% of 300,000 active;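 active means lowest replicate activity score at least 50, where 100 means six control SD above control mean; inconclusive means lowest score under 50 but half or more replicates reach 50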;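 further: yeast exposed to compound for 9 h at 30 °C; higher score means more reporter readthrough which indicates perturbed polyadenylation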
T cruzi inh – T. cruzi replication inhibition; T. cruzi beta-gal in NIH3T3, luminescence, 90 h; inhibition, % (no concentration beside the values); 1.4% of 300,000 active;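 active means mean inhibition across valid replicates above about 55%, limit read from the data; inconclusive means mean below that limit but half or more replicates reach it; inactive means mean below it, under half of replicates reach it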;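 further: signal also drops with host cell toxicity which is not excluded here; 0% = plate median of DMSO wells and 100% = zero luminescence signal; higher percent means less beta-gal luminescence so fewer parasites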
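Read-out: Parasite load inhibition, % | Test system: Mouse NIH/3T3 fibroblasts infected with β-gal-expressing T. cruzi Tulahuen C4 | Amount: 5,000 cells/well | Medium: DMEM, 2% fetal bovine serum | Signal: GalScreen β-gal luminescence, detergent lysis, 60 min | Timing: 3 h attach, ≥90 h co-culture | Also added: Tulahuen C4 trypomastigotes, 5000/well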
NALP1 inh – blocks the NALP1 inflammasome reconstituted in yeast; S. cerevisiae NALP1/ASC/caspase-1 growth, X-gal OD620, 72 h; inhibition, % at 10 µM; 0.61% of 280,000 active; in the data active means inhibition mostly above about 24%, no sharp cut-off; inactive means mostly below about 32%
Lmaj promast 1uM – L. major promastigote growth inhibition, 1 uM repeat | 13% of 1,100 active | resazurin fluorescence, 48 h | AID 1258 | inhibition, % at 1 µM | shares compounds with Lmaj promast;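 active means inhibition above about 50% in both repeat tests, limit read from the data; inconclusive means one repeat under the set limit, the other over it; inactive means both repeats under the set limit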
NALP3 confirm – NALP3 inhibition confirmation in yeast. shares compounds with NALP3 yeast inh. yeast expressing human NALP3, luminescence. inhibition, % at 10 µM. 81% of 1,300 active. AID 435006; in the data active means inhibition above about 48%
Casp1 ASC ctr – active in yeast caspase-1-ASC counter-screen for NALP3 inhibitors; shares compounds with NALP3 yeast inh; yeast expressing Caspase-1-ASC, luminescence counter screen; inhibition, % at 10 µM; 66% of 1,000 active; AID 488784
NALP3 retest – yeast NALP3 inhibition, confirmed on retest; inhibition, % at 10 µM; shares compounds with NALP3 yeast inh; 53% of 1,000 active; yeast expressing human NALP3, luminescence read-out; AID 488794
* hit, by the source's call; ? = inconclusive; / = no result shown. Unless noted, no stated cut-off is given here; in the data, active means inhibition above about 50%; inactive means the rest.

SMILES	Lmaj promast	NALP3 yeast inh	Calb FLC	PolyA inhibitor	T cruzi inh	NALP1 inh	NALP3 confirm	Casp1 ASC ctr	NALP3 retest	others
C[C@H]1C[C@@H](C)C(=O)[C@@H]([C@H](O)CC2CC(=O)NC(=O)C2)C1	100*	98*	14	7	58*	100*	99*	100*	99*	Lmaj promast 1uM=100*
CC12CN3CC(C)(CN(C1)C3c1ccco1)C2=O (stereo unspecified)	-2	-15	/	4	2	14	/	/	/
COc1ccccc1C1=NCc2nnc(C)n2-c2ccc(Cl)cc21	61*	7	/	-12	-5	27	/	/	/	Lmaj promast 1uM=-16
Cc1c2ccncc2c(C)c2c1[nH]c1ccccc12	100*	82*	/	9	52	95*	93*	72*	40
CN1CCc2c(C#N)c(Cl)nc(Cl)c2C1	-1	8	1	2	0	37	/	/	/
Cc1ccc(-c2nn(Cc3ccccc3)cc2C=O)cc1C	54*	23	12	8	17	/	/	/	/	Lmaj promast 1uM=-7
CCOc1cc(C2NCc3ccccc3-n3cccc32)ccc1O (stereo unspecified)	99*	24	3	7	-9	3	/	/	/	Lmaj promast 1uM=-18
O=C1NC(=O)N(CCC2=CCCCC2)C(=O)/C1=C/c1cccs1	/	4	-2	-1	8	/	/	/	/
COc1ccc(-n2c(O)c(C=NCCN3CCN(C(C)=O)CC3)c(=O)[nH]c2=S)cc1	/	53*	7	-31	-7	6	67*	29	36
CC12CN3CC(C)(CN(C1)P3(=O)Oc1ccccc1)C2=O (stereo unspecified)	-3	6	0	-8	-9	13	/	/	/
COc1ccc(C(C)=O)cc1CC(C(=O)c1ccc(F)cc1)N(C)C (stereo unspecified)	-3	13	-11	-4	-3	20	/	/	/
C[C@]12CC[C@@H](O)C[C@@H]1CC[C@@H]1[C@@H]2CC[C@]2(C)C(=O)CC[C@@H]12	/	56*	/	7	19	21	67*	60*	61*
CSc1ccccc1C(=O)C1CCCN(Cc2cccc(C)n2)C1 (stereo unspecified)	23	-2	3	-13	44	-2	/	/	/
CC12CCC(=O)C=C1CCC1C2CCC2(C)C(O)CCC12 (stereo unspecified)	-9	39	/	/	/	5	/	/	/
Cc1ccc(-c2nn(Cc3ccccc3)cc2C=O)cc1	36	29	2	-6	9	/	/	/	/
OC(CCNCCc1c[nH]c2ccccc12)C(F)(F)Cl (stereo unspecified)	3	6	0	8	-4	12	/	/	/
CC(C)c1ccc(C2NCc3ccccc3-n3cccc32)cc1 (stereo unspecified)	/	64*	-9	7	27	38*	40	60*	58*
CCOCC(=O)NC1CCSC1=O (stereo unspecified)	-7	5	14	-7	-9	-10	/	/	/
COc1ccc(C[C@H]2NC[C@H](O)[C@H]2OC(C)=O)cc1	/	98*	/	2	44	/	99*	/	/
CC1(C)C2([N+](=O)[O-])CN3CN(C2)CC1([N+](=O)[O-])C3	-5	28	-3	19	-11	18	/	/	/
O=[N+]([O-])c1cc(F)c(N2CCCC2)cc1Br	-9	67*	5	-6	-21	1	82*	80*	64*
CCCCn1c(O)c(C(CC)=NCCCN(C)C)c(=O)[nH]c1=O	2	1	-14	21	57*	11	/	/	/
Cc1ccsc1C(=O)C1CCCN(Cc2cnc(N)nc2)C1 (stereo unspecified)	/	11	15	5	9	-24	/	/	/
CNC(=S)NC1CC2CCCC(C1)N2CC(C)C (stereo unspecified)	1	21	-14	-8	2	0	/	/	/
Cc1ccc(CN2C3CCCC2CC(NC(=S)NCc2ccccc2)C3)cc1 (stereo unspecified)	92*	14	8	11	50	4	/	/	/
SMILES	Lmaj promast	NALP3 yeast inh	Calb FLC	PolyA inhibitor	T cruzi inh	NALP1 inh	NALP3 confirm	Casp1 ASC ctr	NALP3 retest	others
C[C@]12CCC(=O)C=C1CC[C@@H]1[C@@H]2CC[C@@]2(C)[C@H]1CC[C@]2(C)O	/	/	/	/	/	14	/	/	/
CC(=O)O[C@H]1CC[C@@]2(C)C(=CC[C@@H]3[C@@H]2CC[C@]2(C)C(=O)CC[C@@H]32)C1	/	58*	/	/	/	/	59*	59*	40
C[C@]12CCC3C(CC[C@H]4C[C@H](OC(=O)c5cccnc5)CC[C@]34C)C1CCC2=O (stereo partly specified)	/	54*	/	/	/	/	60*	/	/
C[C@]12CCC(=O)C[C@H]1CC[C@@H]1[C@@H]2CC[C@]2(C)C(=O)CC[C@@H]12	/	66*	/	/	/	/	70*	61*	49
COc1ccc(C(=O)C(Cc2ccccc2)N(C)C)cc1 (stereo unspecified)	-2	56*	0	3	17	40	72*	44	39
C[C@]12CCC3C(CC[C@H]4C[C@H](O)CC[C@]34C)C1C[C@H](O)[C@@H]2O (stereo partly specified)	/	51*	/	/	/	/	50*	/	/
C[C@]1(O)CCC2C3CC[C@@H]4CC(=O)CC[C@]4(C)C3CC[C@@]21C (stereo partly specified)	/	55*	/	/	/	/	69*	68*	42
Oc1ccc(/C=N/NP(=S)(c2ccccc2)c2ccccc2)cc1	90*	56*	16	-33	-1	23	74*	65*	57*
C[C@]12CCC3C(CC[C@H]4C[C@H](O)CC[C@]34C)C1C[C@@H](O)[C@@H]2O (stereo partly specified)	/	44	/	/	/	/	/	/	/
NC1=C([N+](=O)[O-])C(c2ccc3c(c2)OCO3)c2c(c3ccccc3oc2=O)O1 (stereo unspecified)	/	-4	7	-1	-6	/	/	/	/
O=[N+]([O-])c1cc(F)c(N2CCCCC2)cc1Br	/	43	7	-6	1	/	/	/	/
CC(C)(O)[C@H]1O[C@H]2CC[C@@]3(C)[C@@](O)(CC[C@H]4Cc5c([nH]c6ccccc56)[C@@]43C)C2=CC1=O	94*	10	/	-13	19	-6	/	/	/	Lmaj promast 1uM=14
CC(C)(C)c1cc(C=C(C#N)C#N)cc(C(C)(C)C)c1O	/	76*	/	/	/	/	91*	98*	96*
CCCCC(C)C(OC(=O)CC(CC(=O)O)C(=O)O)C(CC(C)CC(O)CCCCC(O)CC(O)C(C)N)OC(=O)CC(CC(=O)O)C(=O)O (stereo unspecified)	-6	4	/	/	/	18	/	/	/
C=CCN1C(=O)NC(=O)/C(=C/c2ccoc2)C1=O	10	10	-4	-10	-5	20	/	/	/
